Compounds with a hit are over-represented: about 1.7% of the library has one in this group of screens.
DNMT1 block – inhibitors of human DNMT1; P26358; DNMT1 molecular beacon, Hinp1I cleavage, fluorescence; inhibition (reported as % activation of signal), % at 10 µM; hit rate 0.83% among 360,000; AID 588458; in the data active = inhibition above about 50%
SUMO1-SIM PPI – alters human SUMO1 binding to SIM partners. P63165. SUMO1 binding to a labelled peptide, TR-FRET, 1 h. inhibition, % at 20 µM. hit rate 0.33% among 360,000. AID 602429; in the data active = inhibition above about 37%
Target sequence (P63165 whole entry, looked up): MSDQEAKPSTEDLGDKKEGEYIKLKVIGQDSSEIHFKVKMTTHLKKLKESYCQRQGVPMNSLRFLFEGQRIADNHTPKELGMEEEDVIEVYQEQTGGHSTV
Scp-1 inhibitor – blocks human Scp-1 phosphatase activity. hit rate 0.88% among 340,000. Q9GZU7. AID 493091. Recombinant Scp1, phosphopeptide, malachite green phosphate absorbance. inhibition, % at 20 µM;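 active = inhibition above about 50% at 20 µM, limit read from the data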;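 note: plate controls were DMSO wells with enzyme for no effect and wells lacking enzyme for full effect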
Target sequence (Q9GZU7 76-261 limits assumed): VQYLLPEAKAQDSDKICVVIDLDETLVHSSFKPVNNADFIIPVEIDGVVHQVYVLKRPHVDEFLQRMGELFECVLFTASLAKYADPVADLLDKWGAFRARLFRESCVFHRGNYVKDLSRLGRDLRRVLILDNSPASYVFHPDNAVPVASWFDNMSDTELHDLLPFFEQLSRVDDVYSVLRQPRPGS
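Material – SCP-1 phosphatase catalytic domain, residues 76-261 · Buffer or medium – Acidic Tris acetate buffer with magnesium and detergent · Also added – Phospho 17-mer peptide substrate · Compound – single 20 µM dose, 1% DMSO · Times – 45 min room-temperature reaction, 5 min colour, 30 min stabiliser · Technique – Phosphate-binding colour reagent, absorbance read at 630 nm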
LMPTP block – blocks human LMPTP phosphatase; P24666; recombinant LMPTP-A, OMFP fluorogenic substrate, fluorescence intensity; inhibition, % at 20 µM; hit rate 0.22% among 360,000; AID 651560;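 active = compounds that cut the enzyme signal by at least half of the control window in the single-dose screen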;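 note: plate controls were DMSO wells with enzyme plus substrate for no effect and substrate without enzyme for full effect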
Target sequence (P24666 whole entry, looked up): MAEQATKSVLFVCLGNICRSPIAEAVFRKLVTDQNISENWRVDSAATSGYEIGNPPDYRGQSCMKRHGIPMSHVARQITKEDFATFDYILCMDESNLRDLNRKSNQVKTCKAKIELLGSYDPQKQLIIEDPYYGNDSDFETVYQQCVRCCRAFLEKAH
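Buffer or medium: Bis-Tris pH 6.0, DTT, detergent; Assay system: LMPTP-A enzyme; Quantity: 0.625 nM enzyme; Detection: endpoint fluorescence intensity; Times: 50 min dark incubation at room temperature; Controls: substrate-only low control, DMSO enzyme-plus-substrate high control; Doses: single 20 µM dose; Read-out: percent inhibition versus substrate-only and uninhibited controls; Reagent: 400 µM OMFP.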
STEP inh – inhibitors of human striatal-enriched phosphatase STEP; P54829; recombinant STEP, OMFP fluorogenic substrate, fluorescence; inhibition, % at 20 µM; hit rate 0.25% among 360,000;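 active = inhibition at 20 µM, scaled per plate between control wells, above about 37%, limit read from the data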;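 note: 0% = DMSO with enzyme and substrate and 100% = substrate only without enzyme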
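medium = Bis-Tris buffer pH 6.0, 2.5 mM DTT, 0.005% Tween 20 | test system = STEP (striatal-enriched tyrosine phosphatase) enzyme, cell-free | measure = normalized % inhibition | compound dosing = 20 µM, 1% DMSO | also added = 25 µM OMFP | schedule = reaction 20 min, ambient temperature | measured by = fluorescence read at 480 nm ex / 540 nm em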
Scp-1 conf – confirmation of human Scp-1 phosphatase inhibitors; hit rate 61% among 2,500; inhibition, % at 20 µM; shares compounds with Scp-1 inhibitor; AID 540281; recombinant SCP-1 catalytic domain, phosphate release, malachite green absorbance;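 note: plate controls were DMSO with enzyme for no effect and buffer wells lacking enzyme for full effect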
MG interference – colorimetric interference in Scp-1 counter-screen; apparent inhibition (interference), % at 20 µM; shares compounds with Scp-1 inhibitor; 2,500 tested, under 10 active; Colorimetric interference counterscreen, malachite green absorbance 630 nm;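 note: compounds added after enzyme reaction finished so only phosphate colour detection is probed; plate controls were DMSO wells with completed Scp-1 reaction for no effect and substrate wells lacking enzyme for full effect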
Scp-1 Tm shift – validation of human Scp-1 inhibitors by thermal shift binding | shares compounds with Scp-1 inhibitor | Recombinant SCP1, Sypro Orange thermal shift Tm | thermal shift relative to vanadate control, % at 40 µM | hit rate 25% among 1,500;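 active = substances whose mean melting-temperature shift, as a percentage of the reference inhibitor's shift, reaches about 5.3%, limit read from the data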;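 note: 0% = Tm of DMSO wells and 100% = Tm with sodium orthovanadate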
* hit, by the source's call; . = not tested or not shown.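 Rule for the calls, unless noted: active = inhibition of at least 30% at 20 µM; inactive = the rest.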

SMILES	DNMT1 block	SUMO1-SIM PPI	Scp-1 inhibitor	LMPTP block	STEP inh	Scp-1 conf	MG interference	Scp-1 Tm shift
O=C(N=Nc1c(O)[nH]c2ccc([N+](=O)[O-])cc12)c1ccccc1Cl	6	18	99*	28	73*	70*	-19	16*
CCC(=O)N1CCC1(C)C(=O)Nc1cc(OC)ccc1OC (centres undefined)	4	2	.	-1	0	.	.	.
O=C(Nc1cc2c(oc1=O)CCCC2=O)c1cccc(Cl)c1	-3	-18	-2	-1	-7	.	.	.
CSc1cccc(N2CC(C(=O)Nc3cccc(S(=O)(=O)N4CCCC4)c3)CC2=O)c1 (centres undefined)	0	-1	74*	1	-3	76*	-24	-14
O=C(Nc1ccc(Br)cc1Cl)c1cnccn1	48	7	68*	0	2	55*	-23	8.8*
C=CCNc1nc2cc(-c3cccc(Cl)c3)sc2c(=O)n1C	-4	15	.	2	-1	.	.	.
O=C(/C=C/c1ccc(Cl)cc1Cl)N1CCN(c2ccc([N+](=O)[O-])c(N3CCOCC3)c2)CC1	-6	-4	-1	9	-5	.	.	.
O=C(O)Cc1ccc(-n2cccc2)cc1	96*	8	80*	4	2	53*	-17	-6
COc1ccccc1N(CC(=O)Nc1ccc2c(c1)OCO2)S(=O)(=O)c1ccccc1	1	2	99*	-1	-2	19	-9	.
O=C(CSc1nc(-c2ccc(F)cc2)cs1)NC(=O)NCc1ccco1	40	2	74*	7	6	39*	-12	-12
Cc1cc(C)c(S(=O)(=O)NCCSCc2ccco2)c(C)c1	12	4	53*	3	2	-8	-17	.
CSc1nnc(-c2cc[n+](C)cc2)n1CCO	7	-2	66*	-5	-4	10	-8	.
N#Cc1c(SCC(=O)Nc2ccc(C(F)(F)F)cc2)sc2c(O)cc(=O)[nH]c12	1	3	50	-1	-1	.	.	.
Cc1cccc(NC(=O)CN2C(=O)S/C(=C\c3ccc(O)c([N+](=O)[O-])c3)C2=O)c1	-4	-2	80*	8	5	77*	-4	26*
C[N+]1(CC(=O)OCCCc2ccccc2)CCCC1	-1	-3	62*	-2	0	82*	-19	-26
Cc1cc(C(=O)O)cc(S(=O)(=O)NNC(=O)c2cccs2)c1C	3	5	53*	-1	2	-7	-13	.
O=C(O)c1cc(NC(=O)c2cccc(N3C(=O)c4ccccc4C3=O)c2)cc(C(=O)O)c1	1	-5	-7	-2	-1	.	.	.
CC(C)(C)C(=O)O/N=C1/C(=O)N(c2ccccc2)c2ccccc21	22	-17	89*	4	13	74*	-15	-16
O=S(=O)(c1ccccc1)N1CCN(C/C=C/c2ccccc2)CC1	-2	-4	-4	0	0	.	.	.
Cc1sc2nc(C(C)C)nc(SCC(=O)N3CCOCC3)c2c1C	1	1	-8	1	-1	.	.	.
Cc1nnc(NS(=O)(=O)c2ccc(N=Nc3ccc(N)nc3N)cc2)s1	4	-10	67*	18	5	34*	-6	9.1*
Clc1ccc(CSc2nnc(-c3ccccn3)n2Cc2cccs2)cc1Cl	-10	5	.	9	0	.	.	.
O=C(O)c1cccc(Cn2c(Cl)c(/C=N/NC(=O)c3cc4ccccc4cc3O)sc2=O)c1	23	12	34	55*	4	.	.	.

High-throughput results (PubChem)
